From ChEMBL document CHEMBL3045438, “Synthesis and fungicidal evaluation of novel chalcone-based strobilurin analogues” (2007)

What was measured:
Format in all cases: functional
[1] = tested on: Botrytis cinerea; test: Antifungal activity against Botryotinia fuckeliana assessed as fungicidal activity at 200 mg/L (beneficial crop - cucumber)
Method in brief: (§1)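 In vivo preventive test on cucumber as host plant.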

[2] = tested on: Podosphaera fuliginea; test: Antifungal activity against Podosphaera fuliginea assessed as fungicidal activity at 200 mg/L (beneficial crop - cucumber); method in brief: as §1
[3] = tested on: Rhizoctonia solani; test: Antifungal activity against Rhizoctonia solani assessed as fungicidal activity at 200 mg/L (beneficial crop - cucumber); method in brief: as §1
[4] = tested on: Pseudoperonospora cubensis; test: Antifungal activity against Pseudoperonospora cubensis assessed as fungicidal activity at 200 mg/L (beneficial crop - cucumber); method in brief: as §1

Row | Compound | inhibition at 200 µg/mL [1] | inhibition at 200 µg/mL [2] | inhibition at 200 µg/mL [3] | inhibition at 200 µg/mL [4]
1 | CO/C=C(/C(=O)OC)c1ccccc1COc1ccccc1C(=O)/C=C/c1ccc(OC)cc1 | 0% | 0% | 0% | 0%
2 | CO/C=C(/C(=O)OC)c1ccccc1COc1ccc(C(=O)/C=C/c2ccccc2)cc1 | 0% | 0% | 0% | 0%
3 | CO/C=C(/C(=O)OC)c1ccccc1COc1cccc(C(=O)/C=C/c2ccccc2F)c1 | 0% | 0% | 38% | 0%
4 | CO/C=C(/C(=O)OC)c1ccccc1COc1cccc(C(=O)/C=C/c2ccc(C(C)(C)C)cc2)c1 | 0% | 78% | 0% | 28%
5 | CO/C=C(/C(=O)OC)c1ccccc1COc1cccc(C(=O)/C=C/c2cccc(F)c2)c1 | 10% | 0% | 36% | 0%
6 | CO/C=C(/C(=O)OC)c1ccccc1COc1cccc(C(=O)/C=C/c2ccc(N(C)C)cc2)c1 | 0% | 0% | 32% | 0%
7 | CO/C=C(/C(=O)OC)c1ccccc1COc1ccc(C(=O)/C=C/c2c(F)cccc2Cl)cc1 | 0% | 0% | 0% | 67%
8 | CO/C=C(/C(=O)OC)c1ccccc1COc1ccc(C(=O)/C=C/c2ccc(C)c(C)c2)cc1 | 0% | 30% | 0% | 67%
9 | CO/C=C(/C(=O)OC)c1ccccc1COc1cccc(C(=O)/C=C/c2ccc(Cl)cc2Cl)c1 | 0% | 0% | 30% | 54%
10 | CO/C=C(/C(=O)OC)c1ccccc1COc1cccc(C(=O)/C=C/c2ccc(C)cc2)c1 | 0% | 97% | 0% | 100%
11 | CO/C=C(/C(=O)OC)c1ccccc1COc1ccc(C(=O)/C=C/c2ccc(OC)cc2)cc1 | 0% | 0% | 0% | 62%
12 | CO/C=C(/C(=O)OC)c1ccccc1COc1ccc(Cl)cc1C(=O)/C=C/c1ccc(OC)cc1 | 0% | 0% | 0% | 0%
13 | CO/C=C(/C(=O)OC)c1ccccc1COc1ccc(C(=O)/C=C/c2ccc3c(c2)OCO3)cc1 | 0% | 0% | 0% | 0%
14 | CO/C=C(/C(=O)OC)c1ccccc1COc1ccc(C(=O)/C=C/c2cccc(F)c2)cc1 | 0% | 0% | 0% | 97%
15 | CO/C=C(/C(=O)OC)c1ccccc1COc1cccc(C(=O)/C=C/c2ccc3c(c2)OCO3)c1 | 0% | 0% | 29% | 0%
16 | CO/C=C(/C(=O)OC)c1ccccc1COc1cccc(C(=O)/C=C/c2ccc(F)cc2)c1 | 0% | 31% | 0% | 97%
17 | CO/C=C(/C(=O)OC)c1ccccc1COc1ccc(C(=O)/C=C/c2ccc(Cl)c(Cl)c2)cc1 | 0% | 67% | 37% | 33%
18 | CO/C=C(/C(=O)OC)c1ccccc1COc1cccc(C(=O)/C=C/c2cccc(C)c2)c1 | 0% | 0% | 0% | 81%
19 | CO/C=C(/C(=O)OC)c1ccccc1COc1cccc(C(=O)/C=C/c2ccc(OC)c(OC)c2)c1 | 0% | 0% | 0% | 72%
20 | CO/C=C(/C(=O)OC)c1ccccc1COc1ccc(C(=O)/C=C/c2cccs2)cc1 | 0% | 0% | 0% | 0%
21 | CO/C=C(/C(=O)OC)c1ccccc1COc1ccc(Cl)cc1C(=O)/C=C/c1ccccc1Cl | 0% | 0% | 0% | 0%
22 | CO/C=C(/C(=O)OC)c1ccccc1COc1ccc(C(=O)/C=C/c2ccccc2Br)cc1 | 0% | 67% | 21% | 83%
23 | CO/C=C(/C(=O)OC)c1ccccc1COc1ccccc1C(=O)/C=C/c1cccc(OC)c1 | 11% | 0% | 0% | 61%
